From ChEMBL document CHEMBL1759881, “Synthesis and anti-inflammatory activity of ent-kaurene derivatives” (Eur J Med Chem, 2011) come the findings set out here.

The subject of one data set is RAW264.7. Description: Antiinflammatory activity in mouse RAW264.7 cells assessed as inhibition of LPS-induced nitric oxide release pretreated for 15 mins before LPS challenge measured after 24 hrs by Griess method. It is filed as functional, cell-based. In outline: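 RAW 264.7 cells pre-incubated 15 min with compound (1–25 range in the table; 1, 5, 10, 25, 50 for dose-response) or DMSO vehicle, then LPS 250 ng/ml for 24 h. Nitrite in supernatant measured by Griess reagent, absorbance at 548 nm against NaNO2 standard. IC50 is the concentration giving 50% inhibition of NO release. Means ± SD of three independent experiments in triplicate.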

Data set [1] is described as follows: Cytotoxicity against LPS-stimulated mouse RAW264.7 cells assessed as cell viability at 1 to 25 uM pretreated for 15 mins before LPS challenge measured after 24 hrs by MTT assay. It is filed as cell-based. The note with it: LPS-stimulated RAW264.7 cells, read-out: Activity. In outline: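 RAW 264.7 cells plated at 10⁵ cells/well, treated with compound at 1–25 in the presence of LPS 250 ng/ml for 24 h. MTT then added for 4 h at 37 °C, formazan extracted in DMSO, absorbance read at 540 nm. Viability expressed relative to untreated controls. Triplicate wells, at least three independent experiments.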

As usually defined, the IC50 is the point on the concentration scale where inhibition reaches its midpoint.

Turning to `C[C@@]12CCC[C@@](C)(C(=O)OCc3ccccc3)[C@H]1CC[C@]13CC(=O)O[C@H](CC[C@H]12)C3`, the IC50 in the data set on RAW264.7 was more than 25 µM. In data set [1], the viability at 24 h, up to 25 µM turned out to be 50%.

On to `C=C1C[C@@]23CC[C@@H]4[C@](C)(CO)CCC[C@@]4(C)C2=CC[C@@H]1C3`, for which the concentration for half-maximal inhibition (IC50) in the data set on RAW264.7 is more than 25 µM. Besides, in data set [1], the viability at 24 h, up to 25 µM came out at 50%.

`C=C1C[C@@]23CC[C@@H]4[C@](C)(COC(C)=O)CCC[C@@]4(C)C2=CC[C@@H]1C3`: the IC50 in the data set with RAW264.7 was 10 µM. Besides, in data set [1], the viability at 24 h, up to 25 µM turned out to be 90%.

`COC(=O)[C@]1(C)CCCC2(C)[C@@H]3CC[C@@H]4C[C@@]3(CC[C@@H]21)C[C@]41CO1` (stereo not given in full): in the data set on RAW264.7, the IC50 was more than 25 µM. Moreover, the viability at 24 h, up to 25 µM in data set [1] came to 90%.

Take `COC(=O)[C@]1(C)CCC[C@@]2(C)[C@@H]3CC[C@@H]4C[C@@]3(CC[C@@H]21)C[C@@]41COS(=O)O1` (stereo not given in full): the IC50 in the data set on RAW264.7 amounted to 17 µM. Further, the viability at 24 h, up to 25 µM in data set [1] was determined as 95%.

As to `C=C1[C@@H]2CC[C@H]3[C@]4(C)CCC[C@@](C)(C(=O)OC)[C@H]4CC[C@]3(C2)[C@H]1OC(C)=O`, the half-maximal inhibitory concentration (IC50) in the data set with RAW264.7 is more than 25 µM. Moreover, the viability at 24 h, up to 25 µM in data set [1] stood at 40%.

`C[C@@]12CCC[C@@](C)(C(=O)OC[Si](C)(C)C)[C@H]1CC[C@]13CC(=O)O[C@H](CC[C@H]12)C3`: in the data set with RAW264.7, the half-maximal inhibitory concentration (IC50) was 5 µM and the inhibition entry was “Dose-dependent effect”. Further, in data set [1], the viability at 24 h, up to 25 µM was determined as 95%.

With `COC(=O)[C@]1(C)CCC[C@@]2(C)C3=CC[C@@H]4C[C@@]3(CC[C@H]12)C[C@]4(O)COC(=O)c1ccco1`, in the data set on RAW264.7, the concentration for half-maximal inhibition (IC50) turned out to be 10 µM. For the same compound, the viability at 24 h, up to 25 µM in data set [1] was 99%.

With `C=C1C[C@@]23CC[C@@H]4[C@](C)(C(=O)OC)CCC[C@@]4(C)C2=CC[C@@H]1C3` [GRANDIFLORENIC ACID METHYL ESTER], in the data set with RAW264.7, the concentration for half-maximal inhibition (IC50) is 5 µM and the inhibition result was “Dose-dependent effect”. For the same compound, in data set [1], the viability at 24 h, up to 25 µM was 100%.
